Results from ChEMBL document CHEMBL1764975, “A new DNA gyrase inhibitor subclass of the cyclothialidine family based on a bicyclic dilactam-lactone scaffold. Synthesis and antibacterial properties” (J Med Chem, 2011).
Converted amounts (≈) assume the structure as drawn.

Experiments:
Escherichia coli [1] = assay: Inhibition of Escherichia coli DNA gyrase A2B2 complex after 30 mins by supercoiling assay
Staphylococcus aureus [2] = assay: (§1) Antimicrobial activity against Staphylococcus aureus Smith after 18 hrs by agar dilution method; format: functional
Method in brief: (§2)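 Agar dilution on Mueller-Hinton medium, inoculum 10⁴ CFU/spot; MIC is the minimum inhibitory concentration against the named strain.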

Staphylococcus aureus [3] = assay: Antimicrobial activity against Staphylococcus aureus Smith infected in iv dosed septicaemia Swiss albino mouse model after 4 days; format: functional; conditions: 96 h
Method in brief: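 Septicaemia model in mice infected with S. aureus Smith, compound given iv. In experiments with 0-1 survivors among 5-10 control mice, ED₅₀ (mg/kg) taken as lowest dose giving 3-5 survivors out of 5 infected mice.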

Escherichia coli [4] = assay: Antimicrobial activity against Escherichia coli 25922 after 18 hrs by agar dilution method; format: functional; conditions: Escherichia coli, 25922, 18 h; method in brief: as §2
[5] = system: Stenotrophomonas maltophilia; assay: Antimicrobial activity against Xanthomonas maltophilia IAC 739 after 18 hrs by agar dilution method; format: functional; conditions: IAC 739, 18 h; method in brief: as §2
Staphylococcus aureus [6] = assay: Antimicrobial activity against Staphylococcus aureus ATCC 25923 after 18 hrs by agar dilution method; format: functional; conditions: ATCC 25923, 18 h; method in brief: as §2
Staphylococcus aureus [7] = assay: as §1; format: functional; method in brief: as §2; remark: listed apart in the source
[8] = system: Staphylococcus epidermidis; assay: Antimicrobial activity against Staphylococcus epidermidis 16/2 after 18 hrs by agar dilution method; format: functional; conditions: 16/2, 18 h; method in brief: as §2
Enterococcus faecalis [9] = assay: Antimicrobial activity against Enterococcus faecalis 6 after 18 hrs by agar dilution method; conditions: Enterococcus faecalis, 6, 18 h
Streptococcus pyogenes = assay: Antimicrobial activity against Streptococcus pyogenes b15 after 18 hrs by agar dilution method; format: functional; conditions: b15, 18 h; method in brief: as §2
[10] = Octanol-water partition coefficient, log D of the compound at pH 7.4 by shake-flask method; format: physicochemical
Method in brief: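 Octanol/water partition measured by shake-flask at pH 7.4.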

Staphylococcus aureus [11] = assay: Plasma shift, ratio of MIC for Staphylococcus aureus Smith in presence of mouse plasma to MIC for Staphylococcus aureus Smith in absence of mouse plasma; format: functional
Method in brief: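 Agar dilution MICs against S. aureus Smith were run on BHI agar mixed 1:1 with mouse plasma and on plain BHI agar. The plasma shift is the MIC with plasma divided by the MIC on BHI agar alone.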

Staphylococcus aureus [12] = assay: Antimicrobial activity against multidrug-resistant Staphylococcus aureus after 18 hrs by agar dilution method; format: functional
Method in brief: (§3)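 Agar dilution on Mueller-Hinton agar, inoculum 10⁴ CFU/spot, against panels of multiresistant clinical strains (S. aureus 11, E. faecalis 16, E. faecium 23). MIC_50/90 in μg/mL taken as the minimum concentration inhibiting at least 50% or 90% of the strains tested.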

Enterococcus faecalis [13] = assay: Antimicrobial activity against multidrug-resistant Enterococcus faecalis after 18 hrs by agar dilution method; format: functional; method in brief: as §3
Enterococcus faecium = assay: Antimicrobial activity against multidrug-resistant Enterococcus faecium after 18 hrs by agar dilution method; format: functional; method in brief: as §3
Streptococcus pneumoniae = assay: Antimicrobial activity against multidrug-resistant Streptococcus pneumoniae after 18 hrs by agar dilution method; format: functional
Method in brief: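 Agar dilution on IsoSensitest agar supplemented with sheep blood (5% v/v), inoculum 10⁴ CFU/spot, against 21 multiresistant S. pneumoniae strains. MIC_50/90 in μg/mL taken as the minimum concentration inhibiting at least 50% or 90% of the strains.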

Haemophilus influenzae = assay: Antimicrobial activity against multidrug-resistant Haemophilus influenzae after 18 hrs by agar dilution method; format: functional
Method in brief: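 Agar dilution on Haemophilus test medium, inoculum 10⁵ CFU/spot, against 21 multiresistant H. influenzae strains. MIC_50/90 in μg/mL taken as the minimum concentration inhibiting at least 50% or 90% of the strains.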

Moraxella catarrhalis = assay: Antimicrobial activity against multidrug-resistant Moraxella catarrhalis after 18 hrs by agar dilution method; format: functional
Method in brief: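 Agar dilution on Mueller-Hinton agar supplemented with sheep blood (5% v/v), inoculum 10⁵ CFU/spot, against 20 multiresistant M. catarrhalis strains. MIC_50/90 in μg/mL taken as the minimum concentration inhibiting at least 50% or 90% of the strains.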

Row | SMILES | MNEC (Escherichia coli [1]) [µg/mL] | MIC (Staphylococcus aureus [2]) [µg/mL] | ED50 (Staphylococcus aureus [3]) [mg/kg] | MIC (Escherichia coli [4]) [µg/mL] | MIC [5] [µg/mL] | MIC (Staphylococcus aureus [6]) [µg/mL] | MIC (Staphylococcus aureus [7]) [µg/mL] | MIC [8] [µg/mL] | MIC (Enterococcus faecalis [9]) [µg/mL] | MIC (Streptococcus pyogenes) [µg/mL] | logD [10] | MIC50 (Staphylococcus aureus [12]) [µg/mL] | MIC90 (Staphylococcus aureus [12]) [µg/mL] | MIC50 (Enterococcus faecalis [13]) [µg/mL] | MIC90 (Enterococcus faecalis [13]) [µg/mL] | MIC50 (Enterococcus faecium) [µg/mL] | MIC90 (Enterococcus faecium) [µg/mL] | MIC50 (Streptococcus pneumoniae) [µg/mL] | MIC90 (Streptococcus pneumoniae) [µg/mL] | MIC50 (Haemophilus influenzae) [µg/mL] | also measured
1 | COc1cc(O)c2c(c1C)C(=O)OCCCCC(=S)N[C@H](c1nc(C)no1)CSC2 | 0.004 | 0.06 (≈ 0.133 µM) | > 25 | > 64 | 0.5 (≈ 1.11 µM) | 0.12 (≈ 0.266 µM) | 0.06 (≈ 0.133 µM) | 0.01 (≈ 0.0221 µM) | 0.25 (≈ 0.554 µM) | 0.25 (≈ 0.554 µM) | 3.09 | 1 (≈ 2.21 µM) | 1 (≈ 2.21 µM) | 4 (≈ 8.86 µM) | 4 (≈ 8.86 µM) | 8 (≈ 17.7 µM) | 8 (≈ 17.7 µM) | 1 (≈ 2.21 µM) | 2 (≈ 4.43 µM) | 8 (≈ 17.7 µM) | Ratio (Staphylococcus aureus [11]): 8; MIC90 (Haemophilus influenzae): 16 µg/mL (≈ 35.4 µM); MIC50 (Moraxella catarrhalis): 2 µg/mL (≈ 4.43 µM); MIC90 (Moraxella catarrhalis): 2 µg/mL (≈ 4.43 µM)
2 | COc1cc(O)c2c(c1Br)C(=O)OCC(=O)NCC(=O)N[C@H](c1nc(C)no1)CSC2 | 0.02 | 1 (≈ 1.94 µM) | 3 | > 64 | > 64 | 4 (≈ 7.76 µM) | 1 (≈ 1.94 µM) | < 0.12 | 0.5 (≈ 0.97 µM) | < 0.12 | 1.4 | 4 (≈ 7.76 µM) | 4 (≈ 7.76 µM) | 0.25 (≈ 0.485 µM) | 0.5 (≈ 0.97 µM) | 0.5 (≈ 0.97 µM) | 0.5 (≈ 0.97 µM) | 0.5 (≈ 0.97 µM) | 2 (≈ 3.88 µM) | 1 (≈ 1.94 µM) | Ratio (Staphylococcus aureus [11]): 2; MIC90 (Haemophilus influenzae): 4 µg/mL (≈ 7.76 µM); MIC50 (Moraxella catarrhalis): 1 µg/mL (≈ 1.94 µM); MIC90 (Moraxella catarrhalis): 2 µg/mL (≈ 3.88 µM)
3 | COc1cc(O)c2c(c1Br)C(=O)OCC(=O)NCC(=S)N[C@H](c1nc(C)no1)CSC2 | 0.05 | 0.12 (≈ 0.226 µM) | 12.5 | > 64 | 0.25 (≈ 0.47 µM) | 0.25 (≈ 0.47 µM) | < 0.12 | < 0.12 | < 0.12 | 0.12 (≈ 0.226 µM) | 2.61 |  |  |  |  |  |  |  |  |  | 
4 | CC(=O)NC[C@H]1CN(c2ccc(N3CCOCC3)c(F)c2)C(=O)O1 [LINEZOLID] |  |  |  |  |  |  |  |  |  |  |  | 1 (≈ 2.96 µM) | 2 (≈ 5.93 µM) | 2 (≈ 5.93 µM) | 2 (≈ 5.93 µM) | 1 (≈ 2.96 µM) | 2 (≈ 5.93 µM) | 1 (≈ 2.96 µM) | 2 (≈ 5.93 µM) | 8 (≈ 23.7 µM) | MIC90 (Haemophilus influenzae): 16 µg/mL (≈ 47.4 µM); MIC50 (Moraxella catarrhalis): 8 µg/mL (≈ 23.7 µM); MIC90 (Moraxella catarrhalis): 16 µg/mL (≈ 47.4 µM)
5 | CC1(C)S[C@@H]2[C@H](NC(=O)Cc3ccccc3)C(=O)N2[C@H]1C(=O)O [PENICILLIN G] |  |  |  |  |  |  |  |  |  |  |  |  |  |  |  |  |  | 2 (≈ 5.98 µM) | 8 (≈ 23.9 µM) | 32 (≈ 95.7 µM) | MIC90 (Haemophilus influenzae): > 32 µg/mL; MIC50 (Moraxella catarrhalis): 8 µg/mL (≈ 23.9 µM); MIC90 (Moraxella catarrhalis): 32 µg/mL (≈ 95.7 µM)
6 | CN[C@H](CC(C)C)C(=O)N[C@H]1C(=O)N[C@@H](CC(N)=O)C(=O)N[C@H]2C(=O)N[C@H]3C(=O)N[C@H](C(=O)N[C@H](C(=O)O)c4cc(O)cc(O)c4-c4cc3ccc4O)[C@H](O)c3ccc(c(Cl)c3)Oc3cc2cc(c3O[C@@H]2O[C@H](CO)[C@@H](O)[C@H](O)[C@H]2O[C@H]2C[C@](C)(N)[C@H](O)[C@H](C)O2)Oc2ccc(cc2Cl)[C@H]1O [VANCOMYCIN] |  |  | 1.5 | > 64 | > 64 |  |  |  |  | 1 (≈ 0.69 µM) |  | 2 (≈ 1.38 µM) | 4 (≈ 2.76 µM) | 2 (≈ 1.38 µM) | 256 (≈ 177 µM) | 256 (≈ 177 µM) | > 256 |  |  |  | 
7 | COc1cc(O)c2c(c1C)C(=O)OCCCCC(=S)N[C@H](c1nc(CN)no1)CSC2.Cl | 0.002 | 0.25 | 8.5 | 64 | 4 | 0.5 | 0.25 | < 0.12 | 0.5 | 0.5 | 1.85 |  |  |  |  |  |  |  |  |  | Ratio (Staphylococcus aureus [11]): 4
